From ChEMBL document CHEMBL5108040, “N-1,2,3-Triazole-isatin derivatives: anti-proliferation effects and target identification in solid tumour cell lines” (RSC Med Chem, 2022)
Active and inactive are the calls of the source. The rule behind the calls is not given here.

Assays:
[1] = test system: MCF-10A; assay: Antiproliferative activity against human MCF-10A cells assessed as inhibition of cell growth incubated for 72 hrs by MTT assay; format: functional, cell-based
Method in brief: (§1)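 MTT assay in human tumour lines SW480 (colon), A549 (lung adenocarcinoma), MCF7 and MDA-MB-231 (breast), in non-tumorigenic breast MCF10A, and in human embryonic kidney Hek293 as non-tumour reference. Compounds tested at several concentrations for 72 h; IC50 derived from dose-response and given as mean ± error. Cisplatin as reference.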

[2] = test system: A549; assay: Antiproliferative activity against human A549 cells assessed as inhibition of cell growth incubated for 72 hrs by MTT assay; format: functional, cell-based; conditions: A549, 72 h; method in brief: as §1
[3] = Cytotoxicity against HEK293 cells assessed as inhibition of cell growth incubated for 72 hrs by MTT assay; format: toxicity, cell-based; conditions: human; method in brief: as §1
[4] = test system: SW480; assay: Antiproliferative activity against human SW480 cells assessed as inhibition of cell growth incubated for 72 hrs by MTT assay; format: functional, cell-based; conditions: SW480, 72 h; method in brief: as §1
[5] = test system: MCF7; assay: Antiproliferative activity against human MCF7 cells assessed as inhibition of cell growth incubated for 72 hrs by MTT assay; format: functional, cell-based; conditions: MCF7, 72 h; method in brief: as §1
[6] = test system: MDA-MB-231; assay: Antiproliferative activity against human MDA-MB-231 cells assessed as inhibition of cell growth incubated for 72 hrs by MTT assay; format: functional, cell-based; conditions: MDA-MB-231, 72 h; method in brief: as §1
[7] = Antiproliferative activity against human SW182 cells assessed as inhibition of cell growth at 2.5 to 2 mM incubated for 24 hrs by MTT assay relative to control; format: functional; set-up: scale not given: the % may be the effect or the level left; conditions: dose 2.5-2 mM, at 2 to 2.5 mM
[8] = Antiproliferative activity against human H199 cells assessed as inhibition of cell growth at 2.5 to 2 mM incubated for 24 hrs by MTT assay relative to control; format: functional; set-up: scale not given: the % may be the effect or the level left; conditions: dose 2.5-2 mM, at 2 to 2.5 mM
[9] = test system: MDA-MB-231; assay: Downregulation of EP300 gene expression in human MDA-MB-231 cells at IC50 concentration incubated for 72 hrs by RT-PCR analysis; format: functional, cell-based
[10] = test system: MCF7; assay: Downregulation of EP300 gene expression in human MCF7 cells at IC50 concentration incubated for 72 hrs by RT-PCR analysis; format: functional, cell-based
[11] = test system: MDA-MB-231; assay: Downregulation of LYPLA2 gene expression in human MDA-MB-231 cells at IC50 concentration incubated for 72 hrs by RT-PCR analysis; format: functional, cell-based
Method in brief: (§2)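 mRNA levels measured by qPCR in MCF7, MDA-MB-231 and MCF10A breast cells after compound treatment, against DMSO-treated vehicle control. LYPLA2 expression given as a ratio to GAPDH. Statistics by Brown-Forsythe and Welch ANOVA with Dunnett T3 correction; p < 0.05 and p < 0.01 marked.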

[12] = test system: MCF7; assay: Downregulation of LYPLA2 gene expression in human MCF7 cells at IC50 concentration incubated for 72 hrs by RT-PCR analysis; format: functional, cell-based; method in brief: as §2
[13] = test system: MCF-10A; assay: Downregulation of LYPLA2 gene expression in human MCF-10A cells at IC50 concentration incubated for 72 hrs by RT-PCR analysis; format: functional, cell-based; method in brief: as §2

| SMILES | IC50 [2] | IC50 at 72 h [3] | IC50 [4] | further results |
| --- | --- | --- | --- | --- |
| O=C1N(Cc2cn(Cc3ccccc3)nn2)c2ccc(Br)cc2[C@@]1(O)c1ccccc1 | 29.3 µM | 87.3 µM | 18.9 µM | IC50 [1]: 1100 nM; IC50 [5]: 2040 nM; IC50 [6]: 1620 nM |
| COc1ccc([C@@]2(O)C(=O)N(Cc3cn(Cc4ccccc4)nn3)c3ccccc32)cc1 | 95.9 µM | 38 µM | 36.6 µM | – |
| O=C(Cn1cc(CN2C(=O)C(=O)c3ccccc32)nn1)Nc1nc2ccccc2s1 | – | – | – | Activity [7]: >50%; Activity [8]: >50% |
| COc1ccc([C@]2(O)C(=O)N(Cc3cn(Cc4ccccc4)nn3)c3ccccc32)cc1 | > 100 µM | > 100 µM | 75.8 µM | – |
| O=C1N(Cc2cn(Cc3ccccc3)nn2)c2ccccc2[C@@]1(O)c1ccc(F)cc1 | 72.1 µM | 50.3 µM | 28.2 µM | – |
| O=C1N(Cc2cn(Cc3ccccc3)nn2)c2ccccc2[C@]1(O)c1ccc(F)cc1 | 77.3 µM | 53.5 µM | 32.1 µM | – |
| Cc1ccc([C@]2(O)C(=O)N(Cc3cn(Cc4ccccc4)nn3)c3ccccc32)cc1 | > 100 µM | > 100 µM | > 100 µM | – |
| CCCCn1cc(CN2C(=O)[C@@](O)(c3ccccc3)c3ccccc32)nn1 | > 100 µM | > 100 µM | > 100 µM | – |
| CC(C)[C@@H]1CC[C@@H](C)C[C@@H]1n1cc(CN2C(=O)C(=O)c3ccccc32)nn1 | 53.8 µM | 23.1 µM | 8.9 µM | Activity [9]: Active; IC50 [1]: 1080 nM; Activity [10]: Active; IC50 [5]: 1340 nM; IC50 [6]: 1790 nM |
| O=C1N(Cc2cn(Cc3ccccc3)nn2)c2ccc(Br)cc2[C@]1(O)c1ccccc1 | 65.9 µM | 36.1 µM | 28.7 µM | IC50 [1]: 1020 nM; Activity [11]: Active; Activity [12]: Active; IC50 [5]: 1490 nM; IC50 [6]: 1410 nM |
| O=C1N(Cc2cn(Cc3ccccc3)nn2)c2ccccc2[C@@]1(O)c1ccsc1 | 98 µM | 46.4 µM | 62.5 µM | – |
| O=C1C(=O)N(Cc2cn(Cc3ccccc3)nn2)c2ccccc21 | 54.7 µM | 63.7 µM | 32.2 µM | Activity [9]: Active; IC50 [1]: 1800 nM; Activity [10]: Active; IC50 [5]: 1390 nM; IC50 [6]: 2950 nM |
| CCCCn1cc(CN2C(=O)[C@](O)(c3ccccc3)c3ccccc32)nn1 | > 100 µM | > 100 µM | > 100 µM | – |
| O=C1N(Cc2cn(Cc3ccccc3)nn2)c2ccccc2[C@]1(O)c1ccsc1 | > 100 µM | 64 µM | 29.5 µM | – |
| Cc1ccc2nc(NC(=O)Cn3cc(CN4C(=O)C(=O)c5ccccc54)nn3)sc2c1 | – | – | – | Activity [7]: >50%; Activity [8]: >50% |
| O=C1N(Cc2cn(Cc3ccccc3)nn2)c2ccccc2[C@]1(O)c1ccccc1 | > 100 µM | > 100 µM | 75.3 µM | – |
| O=C1N(Cc2cn(Cc3ccccc3)nn2)c2ccccc2[C@@]1(O)c1cccc(O)c1 | > 100 µM | 33.7 µM | 31.8 µM | – |
| Cc1ccc2c(c1)C(=O)C(=O)N2Cc1cn(Cc2ccccc2)nn1 | 41.5 µM | 26.9 µM | 26.6 µM | Activity [9]: Active; IC50 [1]: 1540 nM; Activity [10]: Active; IC50 [5]: 1500 nM; IC50 [6]: 2400 nM |
| O=C1N(Cc2cn(Cc3ccccc3)nn2)c2ccccc2[C@@]1(O)c1ccc2ccccc2c1 | 28.3 µM | 12.4 µM | 9.9 µM | IC50 [1]: 1330 nM; Activity [11]: Active; IC50 [5]: 1750 nM; Activity [13]: Active; IC50 [6]: 3100 nM |
| O=C1N(Cc2cn(Cc3ccccc3)nn2)c2ccccc2[C@]1(O)c1ccc2ccccc2c1 | 23.5 µM | 14 µM | 8.7 µM | – |
| O=C1N(Cc2cn(Cc3ccccc3)nn2)c2ccccc2[C@@]1(O)c1ccccc1 | > 100 µM | > 100 µM | 62.4 µM | – |
| CC(C)[C@@H]1CC[C@@H](C)C[C@@H]1n1cc(CN2C(=O)C3(OCCO3)c3ccccc32)nn1 | > 100 µM | > 100 µM | > 100 µM | – |
| CS(=O)(=O)c1ccc2nc(NC(=O)Cn3cc(CN4C(=O)C(=O)c5ccccc54)nn3)sc2c1 | – | – | – | Activity [7]: >50%; Activity [8]: >50% |
